# Assay results: ChEMBL document CHEMBL6071188, “Synthesis and In Vivo Profiling of Desymmetrized Antimalarial Trioxolanes with Diverse Carbamate Side Chains” (ACS Med Chem Lett, 2024)
# Active and inactive are the calls of the source. The calls are words filed in the database; no cut-off is given here.
# System: Plasmodium berghei
# Experiment: Antiplasmodial activity against Plasmodium berghei infected in female Swiss Webster mouse model assessed as survival at 50 mg/kg, […]
# Assay type: functional
# Conditions: route po
# Outline: (§1)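 Female Swiss Webster mice (~20 g) infected ip with 10^6 P. berghei-infected erythrocytes from a donor mouse. Dosing by oral gavage once daily for 1–2 days starting 1 h post-inoculation, in 10% DMSO/50% PEG400/40% of 20% HP-β-CD in water. Five mice per arm. Daily Giemsa smears from day 7, counting infected cells per 1000 erythrocytes. Body weight tracked. Euthanasia at >50% parasitemia or >15% weight loss. Followed to day 30; cure means no parasitemia at day 30. Survival reported as the day of the longest-surviving mouse.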
row,Structure (SMILES),Survival [days]
1,NC1CCN(C(=O)O[C@@H]2CCC[C@]3(C2)OOC2(O3)C3CC4CC(C3)CC2C4)CC1 (stereo not given in full),12

# System: Plasmodium falciparum
# Experiment: Antiplasmodial activity against Plasmodium falciparum W2 infected in human erythrocytes assessed as inhibition of parasitic growth incubated for 72 hrs by YOYO-1 staining based FACScalibur flow cytometry analysis
# Assay type: functional, organism-based
# Conditions: W2, Erythrocyte
# Outline: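 P. falciparum W2 grown at 2% hematocrit in RPMI 1640 with 0.5% AlbuMAX II, 0.1 mM hypoxanthine and 25 mM HEPES pH 7.4, at 37 °C under 5% O2/5% CO2/90% N2. Twelve concentrations (3-fold steps, 10 μM to 0.06 nM) or DMSO, 72 h. Cells fixed in 2% formaldehyde, permeabilized, stained with 25 nM YOYO-1 (≥24 h, 4 °C). Parasitemia by flow cytometry on 5 × 10^4 cells. IC50 from 3 replicates.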
row,Structure (SMILES),EC50 [nM]
1,NC1(CNC(=O)O[C@@H]2CCC[C@]3(C2)OOC2(O3)C3CC4CC(C3)CC2C4)CC1 (stereo not given in full),1.5

# System: Plasmodium berghei
# Experiment: Antiplasmodial activity against Plasmodium berghei infected in female Swiss Webster mouse model assessed as reduction in parasitemia at 20 mg/kg, po administered as a single dose and monitored for 30 days by giemsa staining based microscopic analysis
# Conditions: time 30.0 day
row,Structure (SMILES),Activity
1,c1cc([C@H]2CC[C@]3(CC2)OO[C@]2(O3)C3CC4CC(C3)CC2C4)ccc1OCCN1CCOCC1,Active

# System: not listed separately
# Experiment: Solubility of the compound in PBS buffer at pH 7.4 at 2 mg/ml incubated for 5 to 6 hrs by LC-MS analysis
# Assay type: physicochemical
# Conditions: time 5-6 hrs
row,Structure (SMILES),solubility [µM]
1,c1cc([C@H]2CC[C@]3(CC2)OO[C@]2(O3)C3CC4CC(C3)CC2C4)ccc1OCCN1CCOCC1,0.181

# System: not listed separately
# Experiment: Toxicity in female Swiss Webster mouse infected with Plasmodium berghei assessed as drug tolerance at 4 mg/kg, po administered once daily for 2 days and measured upto 30 days
# Assay type: organism-based
# Conditions: in vivo, 720 h, time 30 day
# Outline: as §1
row,Structure (SMILES),Activity
1,NC1CCN(C(=O)O[C@@H]2CCC[C@]3(C2)OOC2(O3)C3CC4CC(C3)CC2C4)CC1 (stereo not given in full),Non-Toxic

# System: not listed separately
# Experiment: Solubility of the compound in PBS buffer at pH 7.4
# Assay type: physicochemical
# Conditions: not given
row,Structure (SMILES),solubility kinetic [µM]
1,NC1CCN(C(=O)O[C@@H]2CCC[C@]3(C2)OOC2(O3)C3CC4CC(C3)CC2C4)CC1 (stereo not given in full),145

# System: Plasmodium berghei
# Experiment: Antiplasmodial activity against Plasmodium berghei infected in female Swiss Webster mouse model assessed as survival at 4 mg/kg, po administered once daily for 2 days and measured upto 30 days
# Assay type: functional
# Conditions: time 30 day
# Outline: as §1
row,Structure (SMILES),Survival [days]
1,NC1CCN(C(=O)O[C@@H]2CCC[C@]3(C2)OOC2(O3)C3CC4CC(C3)CC2C4)CC1 (stereo not given in full),11

# System: Plasmodium berghei
# Experiment: Antiplasmodial activity against Plasmodium berghei infected in female Swiss Webster mouse model assessed as survival at 10 mg/kg, po administered once daily for 2 days and measured upto 30 days
# Assay type: functional
# Conditions: time 30 day
# Outline: as §1
row,Structure (SMILES),Survival [days]
1,NC1CCN(C(=O)O[C@@H]2CCC[C@]3(C2)OOC2(O3)C3CC4CC(C3)CC2C4)CC1 (stereo not given in full),12

# System: not listed separately
# Experiment: Metabolic stability in human liver microsomes assessed as intrinsic clearance
# Assay type: ADME, Microsome
# Conditions: liver microsomes, read-out: CLH
row,Structure (SMILES),microsomal CLint [µL/min/mg]
1,NC1(CNC(=O)O[C@@H]2CCC[C@]3(C2)OOC2(O3)C3CC4CC(C3)CC2C4)CC1 (stereo not given in full),41.7

# System: Plasmodium berghei
# Experiment: Antiplasmodial activity against Plasmodium berghei infected in female Swiss Webster mouse model assessed as cure rate at 40 mg/kg, po measured upto 30 days relative to control
# Assay type: functional
# Conditions: time <= 30 day
row,Structure (SMILES),Activity [%]
1,NC1CCN(C(=O)O[C@@H]2CCC[C@]3(C2)OOC2(O3)C3CC4CC(C3)CC2C4)CC1 (stereo not given in full),20

# System: not listed separately
# Experiment: Toxicity in female Swiss Webster mouse infected with Plasmodium berghei assessed as drug tolerance at 50 mg/kg, […]
# Assay type: organism-based
# Conditions: in vivo, po
# Outline: as §1
row,Structure (SMILES),Activity
1,NC1CCN(C(=O)O[C@@H]2CCC[C@]3(C2)OOC2(O3)C3CC4CC(C3)CC2C4)CC1 (stereo not given in full),Non-Toxic

# System: Plasmodium berghei
# Experiment: Antiplasmodial activity against Plasmodium berghei infected in female Swiss Webster mouse model assessed as survival at 20 mg/kg, po administered once daily for 1 day
# Conditions: not given
row,Structure (SMILES),Survival [days]
1,c1cc([C@H]2CC[C@]3(CC2)OO[C@]2(O3)C3CC4CC(C3)CC2C4)ccc1OCCN1CCOCC1,30
2,NC1CCN(C(=O)O[C@@H]2CCC[C@]3(C2)OOC2(O3)C3CC4CC(C3)CC2C4)CC1 (stereo not given in full),11

# System: not listed separately
# Experiment: Toxicity in female Swiss Webster mouse infected with Plasmodium berghei assessed as drug tolerance at 10 mg/kg, po administered once daily for 2 days and measured upto 30 days
# Assay type: organism-based
# Conditions: in vivo, 720 h, time 30 day
# Outline: as §1
row,Structure (SMILES),Activity
1,NC1CCN(C(=O)O[C@@H]2CCC[C@]3(C2)OOC2(O3)C3CC4CC(C3)CC2C4)CC1 (stereo not given in full),Non-Toxic

# System: not listed separately
# Experiment: Toxicity in female Swiss Webster mouse infected with Plasmodium berghei assessed as drug tolerance at 20 mg/kg, […]
# Assay type: organism-based
# Conditions: in vivo, po
row,Structure (SMILES),Activity
1,NC1CCN(C(=O)O[C@@H]2CCC[C@]3(C2)OOC2(O3)C3CC4CC(C3)CC2C4)CC1 (stereo not given in full),Non-Toxic
